# Experimental data reported in the RNAGym collection of RNA variant scans (doi:10.1126/science.aae0568).
# Variants at the floor of the assay were thinned out.
# B1: tRNA (parent)
# chain: GUUCCGUUGGCGUAAUGGUAACGCGUCUCCCUCCUAAGGAGAAGACUGCGGGUUCGAGUCCCGUACGGAACG
# Variants of: B1
# Assay: yeast fitness relative to wild type (ratio to wild type); higher = fitter; tRNA-Arg(CCU), competitive growth, 37 C, YPD
# Procedure, shortened: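 Genotype frequency changes were the basis for Darwinian fitness relative to wild type. The frequencies came from 100-nucleotide paired-end sequencing of gene amplicons from the start population and each end population of pooled yeast strains with tRNA-Arg(CCU) gene variants at the native locus. Competition ran in YPD at 37°C for 24 hours in six replicates, genotypes needed ≥ 100 starting reads, and estimates < 0.5 were set to 0.5.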
row,Variant,yeast fitness
1,GGUCCGUUGGCGUAAUGGUAACGCGUCUCCCUCCUAAGGAGAAGACGGCGGGUUCGAGUCCCGUACUGAACG [U2G U47G G67U],≤ 0.5
2,GUACCGUUGGCGUAAUGGUACCGGGUCUCCCUCCUAAGGAGAAGACUGCGGGUUCGAGUCCCGUACGAAACG [U3A A21C C24G G68A],≤ 0.5
3,GUACCGUUGGCGUUAUGGUAACGCGUCUCCCUCCUAAGGAGAAGACUGCGGGUUCGAGUGUGGUUCGGAACG [U3A A14U C60G C61U C62G A65U],≤ 0.5
4,GUACCGUUGGCGUGAUGGUAACGCGUCUCCCUCCUAAGGAGAAGAGUGCGGGUUCGAGUCCCGUACGGAACG [U3A A14G C46G],0.62
5,GUACCGUUGGCGUAAUGGUAACGCGUCUCCCUCCUAAGGAGAAGACUGCGGGUUCGUGUCCCGUCCGGCACG [U3A A57U A65C A69C],0.593
6,GUACCGUUGGCGUAAUGGUAACGCGUCUCCCUCCUUGGGAGAAGACUGCGGGUUCGAGUCCCGUACGGAACG [U3A A36U A37G],≤ 0.5
7,GUACCGUUGGCGUAAUGGUAACGCGUCUCCCUCCUUAGGAGAGGACUGCGGCUUCGAGUCCCGUACGGAACG [U3A A36U A43G G52C],≤ 0.5
8,GUACCGUUGGCGUCAUGGUCACGCGUCUCCCUCCUAAGGAGAAGACUGCGGGUUCGAGUCCCGAACGGAACG [U3A A14C A20C U64A],≤ 0.5
9,GUACCGUUGGCGUCAUGGUAACGCGUCUCCCUCCUAAGGAGCAGACCGCGGGUUCGAGUCCCGUACGGAACG [U3A A14C A42C U47C],≤ 0.5
10,GUACCGUUGGCGUAAUGGUACCGGGUCUCCCUCCUAAGGAGAAGACUGCGGGUUCGAGUCCGGUACGGAACG [U3A A21C C24G C62G],0.599
11,GUACCGUUGGCGUAAUGGUAACGCGUCUCCCUCCUUAGGAGAGGACUGCGGCUUCGAGUCCCAUACUGACCG [U3A A36U A43G G52C G63A G67U A70C],0.557
12,GGUCCGGUGGCGUAACGGUAACGUGUCUCCCUCUUAAGGAGAAGACUGCAGGUCCGAGUCCCGUUCGGAACG [U2G U7G U16C C24U C34U G50A U54C A65U],≤ 0.5
13,GGUCCGUUGGCGUAAUGGUAACGCGUCUCCCCGCUAAGGAGAAGACUGCGGGUUCGAGUCCUGUACGGAACG [U2G U32C C33G C62U],0.535
14,GUACCGUUGGCGUAAUGGUAACGCGUCUCCCUCCUAAGGAGAAGUGUGCGGAUUCGAGUCCCGUACGGAACG [U3A A45U C46G G52A],0.613
15,GUACCGUUGGCGUACUGGUAACGCGUCUCCCUCCUAAGGAGAAAACUGCGGGUUCGUGUCCCGUACGGAACG [U3A A15C G44A A57U],≤ 0.5
16,GUACCGUUGGCGUGAUGGUAACGCGUCUCCGUCCUAUGGAGAAGACUGCGGGUUCGAGUCCCGUUCGGAACG [U3A A14G C31G A37U A65U],≤ 0.5
17,GUACCGUUGGCGUAAUGGUGACGCGUCUUCCUCCUAAGGAGAAGACUCCGGGUUCGAGUCCCGUACGGAACG [U3A A20G C29U G48C],≤ 0.5
18,GUACCGUUGGCGUAAUGGUAACGCGUCUCCCUCCUAAGGAGAAGACUGCGGGUUCGAGUCCCGUCCGGAACG [U3A A65C],0.879
19,GUACCGUUGGCGUAAUGGUAACGCGUCUCCCUCCUAAGGGGGAGACUGCGGGUUCGCGUCCCGUAUGGAACG [U3A A40G A42G A57C C66U],≤ 0.5

row,Variant,yeast fitness
1,GGUCCGUUGGCGUAAGGGUAACGCGUAUCCCUCCUCAGGAGAAGACUGCGAGUUCGAGUCCCGUACGGAACG [U2G U16G C27A A36C G51A],0.536
2,GGUCCGUUGGCGUAAUGGUAACGCGUCUCCCUCCUAAGGAGAAGACUGCGGGUCCGAGUCCCGUAUGGAACG [U2G U54C C66U],≤ 0.5
3,GUACCGUUGGCGUAAUGGUAACGCGUCUCCCUCCUCAGGAGAAGACUGCGCGUUCGAGUCCCGUACGGAACG [U3A A36C G51C],0.534
4,GUACCGUUGGCGUAAUGGUUACGCGUCUCCCUCCUAAGGAGAAGACUGCGGGUUCGAGUCCCGUACUGAACG [U3A A20U G67U],0.598
5,GUACCGUUGGCGUAAUGGUAACGCGUCUCCCUCCUUAGGAGAAGACUGCGGGUUCGGGUCCCCUACGGAACG [U3A A36U A57G G63C],0.681
6,GUACCGUUGGCGUAAUGGUAACGCGUCUCCCUCCUGAGGAGAAGACUGCGGGUUCGAGUCCCGUACGAACCG [U3A A36G G68A A70C],0.566
7,GUACCGUUGGCGUAAUGGUAGCCCGUCUCCCUCCUAAGGAGAAGACUGCGGGUUCGAGUCCCGUCCGGAACG [U3A A21G G23C A65C],≤ 0.5
8,GGUCCGUUGGCGUAAUGGUAACGCGGCUCUCUCCUAAGGAGAAGACUGCGGGUUCGAGGCCCGGACGAAACG [U2G U26G C30U U59G U64G G68A],≤ 0.5
9,GGUCCGUUGGCGUAAUGGUAACGCGUCUCCCUCCAAAGGAGAAGACUGCGGGUGCGAGUCCCGUACGGAACG [U2G U35A U54G],≤ 0.5
10,GUACCGUUGGCGUAAUGGUAGCGCGUCUCCCUCCUAAGGAGAAGACUGCGGGUUCGAGUCCCGUACGGACCG [U3A A21G A70C],1.05
11,GUACCGUUGGCGUAAUGGUAACGCGUCUCCCUCCUAAGGAGAAGACUGCGGGUUCGAGUCCCGUCCGGAUCG [U3A A65C A70U],0.66
12,GUACCGUUGGCGUAUUGGUACCGCGUCUCCCUCCUAAGCAGAGGACUGCGGGUCCGAGUCCCGUACGGAACG [U3A A15U A21C G39C A43G U54C],≤ 0.5
13,GGUCCGUUGGCGAAAUGGUAACGCGUCUCCCUCCUAAGGAGAAGACUGCGGGUUCGAGUCCCGUACGGAACG [U2G U13A],0.822
14,GGUCCGCUGGCGUAAUGCUAACGCGUCUCCCUCCUAAGGAGUAGACUGGGGGUUCGAGUCCCGUACGGAACG [U2G U7C G18C A42U C49G],≤ 0.5
15,GUACCGUUGGCGUGAUGGUAACGCGUCUCCCUCCUAAGGAGAAGACUGCGGGUUCGAAUCCCGUACGGAACG [U3A A14G G58A],0.883
16,GUACCGUUGGCGUAAUGGUAACGCGUCUCCCUCCUACGGAGAAGACUGCGGGUUCGAGUCCUGUACGGAACG [U3A A37C C62U],0.529
17,GGUCCGUUGGCGUAAUGGAAGCGCGUCUCCCUCCUAAGCAGAAGACUGCGGGUUCGAGUGCCGUACCGAACG [U2G U19A A21G G39C C60G G67C],≤ 0.5
18,GGUCCGUUGGCGUAAUGGAAGCGCGUCUCCCUCCUAAGGAGCAGACUCAGGGUUCGAGUCCCGUACGGAACG [U2G U19A A21G A42C G48C C49A],≤ 0.5
19,GUACCGUUGGCGUGAUGGUAACGCGUCUCCCUCCUAAGGAGAAGACUGCGGGUUCGAGUCCCGUACGGAACG [U3A A14G],0.934
